Experimental data from publication PMC11635510 (ACS Omega, 2024).
“Also recorded” adds a separate entry of the source.

Key:
[1] = target: T1, AChE (Homo sapiens, UniProt P22303); experiment: biochemical
[2] = target: T1, AChE; experiment: Enzyme kinetic study; assay type: biochemical
Outline: (§1)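 Inhibition type and Km taken from Lineweaver–Burk double-reciprocal plots. Ki derived from secondary plots of line slope versus inhibitor concentration and of 1/Vmax versus inhibitor concentration. Cholinesterase activity was measured by a modified Ellman method.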

[3] = target: T2, BChE (Homo sapiens, UniProt P06276); experiment: biochemical; assay type: biochemical; settings: for fold better BChE inhibitory activity in comparison with positive control: vs donepezil (positive control)
[4] = Toxicity assay on SH-SY5Y; assay type: cell-based; settings: human, SH-SY5Y neuroblastoma cells
Outline: (§2)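 SH-SY5Y cells were cultured in DMEM/F12 with 15% fetal bovine serum, 100 units/mL penicillin and 100 μg/mL streptomycin. Viability was read by MTT after 72 h exposure to test compound. Results are mean ± SEM of five independent experiments, each in triplicate; p < 0.05 was taken as significant.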

[5] = system: SH-SY5Y neuroblastoma cell line; experiment: Toxicity assay on SH-SY5Y; assay type: cell-based; settings: concentrations below 50 μM; 72 h; MTT
Outline: as §2

[6] = system: GSK-3β mRNA; experiment: GSK-3β mRNA level by quantitative PCR in SH-SY5Y; assay type: cell-based
[7] = target: T2, BChE; experiment: Enzyme kinetic study; assay type: biochemical
Outline: as §1

[8] = system: GSK-3α mRNA; experiment: GSK-3α mRNA level by quantitative PCR in SH-SY5Y; assay type: cell-based; settings: 25 μM
Outline: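 Cells were exposed to test compound at 25 μM. Total RNA was extracted with RNX-plus reagent following the manufacturer's protocol, and transcript levels were then quantified by real-time PCR.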

T1 sequence (P22303 32-614): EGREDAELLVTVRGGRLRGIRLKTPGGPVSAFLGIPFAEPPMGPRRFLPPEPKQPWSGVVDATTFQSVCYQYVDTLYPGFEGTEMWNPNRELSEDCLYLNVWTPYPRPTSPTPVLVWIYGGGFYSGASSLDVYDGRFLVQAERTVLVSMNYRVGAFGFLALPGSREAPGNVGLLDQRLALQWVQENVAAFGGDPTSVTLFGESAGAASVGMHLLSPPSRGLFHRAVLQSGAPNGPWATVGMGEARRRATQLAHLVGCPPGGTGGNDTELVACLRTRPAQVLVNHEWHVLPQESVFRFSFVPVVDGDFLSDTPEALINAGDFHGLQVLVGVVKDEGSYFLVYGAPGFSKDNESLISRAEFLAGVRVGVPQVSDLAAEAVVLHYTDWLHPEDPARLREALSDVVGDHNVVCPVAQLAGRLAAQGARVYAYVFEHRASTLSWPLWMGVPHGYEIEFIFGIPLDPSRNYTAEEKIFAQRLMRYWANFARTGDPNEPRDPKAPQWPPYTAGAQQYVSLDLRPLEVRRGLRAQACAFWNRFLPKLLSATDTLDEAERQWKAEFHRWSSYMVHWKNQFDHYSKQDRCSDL
T2 sequence (P06276 29-602, species assumed): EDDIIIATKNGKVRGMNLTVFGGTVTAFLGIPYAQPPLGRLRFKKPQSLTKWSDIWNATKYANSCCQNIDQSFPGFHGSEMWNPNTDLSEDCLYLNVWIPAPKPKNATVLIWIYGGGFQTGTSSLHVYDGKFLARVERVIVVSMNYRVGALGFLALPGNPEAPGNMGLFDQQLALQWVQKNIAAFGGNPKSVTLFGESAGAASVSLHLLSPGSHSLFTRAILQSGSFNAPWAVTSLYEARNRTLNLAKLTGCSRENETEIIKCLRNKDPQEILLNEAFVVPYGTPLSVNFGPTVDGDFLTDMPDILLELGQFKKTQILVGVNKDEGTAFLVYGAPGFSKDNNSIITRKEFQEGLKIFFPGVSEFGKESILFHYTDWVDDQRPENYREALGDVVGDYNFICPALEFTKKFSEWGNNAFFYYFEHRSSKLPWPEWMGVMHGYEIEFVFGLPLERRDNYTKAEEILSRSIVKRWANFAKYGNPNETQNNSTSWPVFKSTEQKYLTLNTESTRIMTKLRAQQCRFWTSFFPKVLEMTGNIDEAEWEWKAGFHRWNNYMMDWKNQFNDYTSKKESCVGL

| Structure (SMILES) | IC50 [1] [µM] | IC50 [3] [µM] | also measured |
| --- | --- | --- | --- |
| O=C(NCc1ccc[n+](Cc2ccc(Br)cc2)c1)c1ccc(CN2C(=O)c3ccccc3C2=O)cc1.[Br-] [Compound 7j] | 0.26 ± 0.07 |  | Ki [2]: 0.94 µM; secondary inhibition constant (Kis) ([2]; 1/Vmax vs inhibitor concentration, AChE): 4.29 µM; inhibition mode ([2]; Lineweaver-Burk plot, AChE): mixed mode of inhibition; also recorded: mixed-type inhibition pattern |
| O=C(NCc1ccc[n+](Cc2cccc(F)c2)c1)c1ccc(CN2C(=O)c3ccccc3C2=O)cc1.[Cl-] [Compound 7c] | 3.98 ± 0.21 | 0.08 ± 0.01 | fold better BChE inhibitory activity in comparison with positive control [3]: 132 fold; viability at 72 h, 50 µM [4]: ~80%; toxicity on SH-SY5Y at fewer concentrations [5]: did not exhibit any toxicity; reduction of GSK-3β mRNA level ([6]; 25 μM): 25%; mRNA level of GSK-3β ([6]; 25 μM, relative to control group): ~75%; effect on mRNA level of GSK-3β (in words) ([6]; SH-SY5Y, compared to control group): decreased; also recorded: could reduce the mRNA level of GSK-3β; Ki [7]: 0.13 µM; inhibition mode ([7]; Lineweaver-Burk plot, BChE): mixed-type inhibition mode; also recorded: mixed inhibitor; effect on the mRNA level of GSK3α [8]: no noticeable effect |
| CC[n+]1cccc(CNC(=O)c2ccc(CN3C(=O)c4ccccc4C3=O)cc2)c1 [Compound 7q] |  | 0.49 ± 0.04 | inhibition at 50 µM ([1]; read-out: AChE % inhibition at 50 μM): 33.6 ± 2.9% |
| O=C(NCc1ccc[n+](Cc2cccc(Cl)c2)c1)c1ccc(CN2C(=O)c3ccccc3C2=O)cc1 [Compound 7f] | 2.66 ± 0.88 | 0.56 ± 0.19 |  |
| CCCCC[n+]1cccc(CNC(=O)c2ccc(CN3C(=O)c4ccccc4C3=O)cc2)c1 [Compound 7p] | 6.29 ± 0.76 | 18.6 ± 1.21 |  |
| O=C(NCc1ccc[n+](Cc2cccc(Br)c2)c1)c1ccc(CN2C(=O)c3ccccc3C2=O)cc1 [Compound 7i] | 2.1 ± 0.49 | 0.15 ± 0.01 |  |
| O=C(NCc1ccc[n+](Cc2ccc([N+](=O)[O-])cc2)c1)c1ccc(CN2C(=O)c3ccccc3C2=O)cc1 [Compound 7l] | 5.06 ± 2.4 | 20.4 ± 2.55 |  |
| O=C(NCc1ccc[n+](Cc2ccc(F)cc2)c1)c1ccc(CN2C(=O)c3ccccc3C2=O)cc1 [Compound 7d] | 11.1 ± 1.29 | 0.33 ± 0.01 |  |
| O=C(NCc1ccc[n+](Cc2ccccc2)c1)c1ccc(CN2C(=O)c3ccccc3C2=O)cc1.[Br-] [Compound 7a] | 9.71 ± 0.83 | 0.32 ± 0.06 | fold better BChE inhibitory activity in comparison with positive control [3]: around 33 fold |
| O=C(NCc1ccc[n+](Cc2ccccc2F)c1)c1ccc(CN2C(=O)c3ccccc3C2=O)cc1 [Compound 7b] | 1.19 ± 0.45 | 0.31 ± 0.02 |  |
